Sampled rows, rich in hits. Any-hit rate of the full collection: about 2.1%.
TLR4-MyD88 BLA – TLR4-MyD88 interaction inhibition in cells | O00206+Q99836 | HeLa CL3-4 TLR4/MyD88 BLA complementation, FRET ratio | inhibition, % at 8.4 µM | 200,000 compounds, 0.18% hits | AID 861; in the data active means inhibition above about 25%;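 further: 0% = vehicle and 100% = reference inhibitor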
TLR9-MyD88 inh – TLR9-MyD88 interaction inhibition; inhibition, % at 4.98 µM; Q9NR96+Q99836; CHO BLA complementation TLR9-MyD88, CCF4 FRET ratio; 340,000 compounds, 0.21% hits;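 active means inhibition above the mean over all tested compounds plus 3 SD, cut at about 21% in these data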;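 further: 0% = DMSO only wells and 100% = clavulanate BLA inhibitor control wells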
MC4R barr agon – human MC4R agonism via beta-arrestin. P32245. U2OS MC4R beta-arrestin complementation, luminescence; percent of melanotan II response, DMSO zero. activation, % at 8.9 µM. 360,000 compounds, 0.98% hits. AID 540308;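 active means activation above a per-plate cutoff, the mean activation of sample wells on that plate plus 3 SD, cut at about 8% in these data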
MC4R antag cAMP – human MC4R antagonism in cAMP assay | P32245 | MC4R-expressing cells, MTII-stimulated cAMP, LANCE TR-FRET | inhibition, % at 6.5 µM | 360,000 compounds, 0.48% hits | AID 540295;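 active means inhibition above its plate's cutoff, the mean of tested wells on that plate plus 3 SD, cut at about 29% in these data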;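 further: 0% = Melanotan II alone and 100% = Melanotan II plus saturating MCL0020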
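System: U2OS cells stably expressing human melanocortin 4 receptor (MC4R). Reagent: Melanotan II challenge after compound preincubation. Doses: 6.5 µM. Times: 30-min compound, 1-h challenge, 1-h detection, room temperature. Measured by: TR-FRET with Eu-cAMP and labeled anti-cAMP, 671 nm. Replicates: singlicate.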
beta cell repl – inducers of beta-cell replication in MIN6 cells. MIN6 cells proliferation, ATPlite luminescence, 48 h; cells starved in 0.2% serum; 100% = growth in 10% serum. 330,000 compounds, 0.29% hits. proliferation, % at 10 µM;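 active means compounds whose signal lies at least 3.5 SD above the mean of all wells on their plate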;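 further: 0% = DMSO-treated cells in low-serum medium and 100% = 10% serum control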
NOD2 RIPK2 PPI – inhibitors of human NOD2-RIPK2 interaction; O43353; CHO BLA complementation NOD2-RIPK2, CCF4 ratio; inhibition, % at 4.98 µM; 360,000 compounds, 0.38% hits; AID 624267; in the data active means inhibition above about 21%;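 further: 0% = vehicle only and 100% = reference blocker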
Target sequence (O43353 whole entry, looked up): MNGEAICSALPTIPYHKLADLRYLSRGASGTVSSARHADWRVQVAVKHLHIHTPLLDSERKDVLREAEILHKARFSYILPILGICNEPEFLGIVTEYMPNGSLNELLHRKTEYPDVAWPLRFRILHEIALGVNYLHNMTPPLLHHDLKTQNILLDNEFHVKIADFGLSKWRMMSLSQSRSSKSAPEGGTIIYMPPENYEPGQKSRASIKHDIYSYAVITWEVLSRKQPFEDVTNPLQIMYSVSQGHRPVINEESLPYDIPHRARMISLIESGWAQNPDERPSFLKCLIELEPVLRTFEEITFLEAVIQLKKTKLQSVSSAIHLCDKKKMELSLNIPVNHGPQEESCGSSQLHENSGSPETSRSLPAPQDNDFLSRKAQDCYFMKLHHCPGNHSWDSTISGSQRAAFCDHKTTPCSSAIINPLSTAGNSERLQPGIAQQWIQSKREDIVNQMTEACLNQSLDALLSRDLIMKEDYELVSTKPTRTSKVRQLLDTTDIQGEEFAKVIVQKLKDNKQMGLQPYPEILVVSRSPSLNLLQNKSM
MC4R barr ag – human MC4R beta-arrestin agonism confirmation | activation, % at 8.9 µM | shares compounds with MC4R barr agon | U2OS MC4R beta-arrestin recruitment, luminescence; scaled DMSO 0%, Melanotan II 100% | 2,400 compounds, 31% hits;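 active means mean activation across replicates above the hit cutoff set in the earlier primary screen, cut at about 8% in these data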
MOR-DOR barr ag – OPRM1-OPRD1 heterodimer agonism counter-screen; shares compounds with MC4R barr agon; U2OS PathHunter beta-arrestin, beta-gal luminescence; percent of deltorphin B response, DMSO zero; activation, % at 9.2 µM; 2,400 compounds, 5.8% hits;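 active means mean activation across replicates exceeds the hit threshold derived in the earlier primary screen, cut at about 18% in these data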;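 further: 100% = deltorphin B at 0.9 µM final and 0% = DMSO alone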
Active calls of the source: *; . = no result given.

SMILES | TLR4-MyD88 BLA | TLR9-MyD88 inh | MC4R barr agon | MC4R antag cAMP | beta cell repl | NOD2 RIPK2 PPI | MC4R barr ag | MOR-DOR barr ag
COc1ccc(-c2noc(N3CCC(C(=O)Nc4ccc(OC)c(OC)c4)CC3)n2)cc1 | . | 3 | 13* | 7 | 5 | 2 | 0 | 5
Cc1ccc(-n2nnnc2SCC(=O)Nc2nc(-c3ccc(F)cc3)cs2)cc1C | 0 | -3 | 24* | 3 | -2 | -8 | 13* | 4
Cn1c(CCCOc2ccc(Cl)cc2Cl)nnc1SCC(=O)Nc1cccc(F)c1 | -2 | 1 | 19* | -2 | -2 | 3 | 9.8* | 10
Cc1n[nH]c(C)c1S(=O)(=O)N(CC(=O)N1CCc2ccccc21)c1ccc(C(C)C)cc1 | 1 | -3 | 13* | -28 | 1 | 4 | 8 | 7
COc1cc(-c2cc(NC(C)=O)c3ncc(-c4cc(OC)c(OC)c(OC)c4)n3c2)cc(OC)c1OC | . | . | 9.6* | -33 | . | 3 | 9.3* | 2
Cc1ccc(NC(=O)CN(C)C(=O)c2ccc(Cl)nc2)cc1 | . | -4 | -1 | 3 | 0 | -12 | . | .
COCCNC(=O)c1ccc(-n2c(SCc3cc(F)ccc3F)nc3ccccc3c2=O)cc1 | -12 | -2 | 12* | 7 | 0 | 2 | 8.3* | 4
CCOCCCNC(=O)N1CCOCC1 | 0 | 5 | 0 | -2 | 2 | -2 | . | .
Nc1c(N=Nc2cccc(Cl)c2)c(=O)[nH]n1-c1ccccc1 | 2 | -8 | 13* | 7 | -4 | -8 | 6 | 4
CC(NC(=O)COC(=O)c1cc2ccccc2cc1O)c1ccccc1 (configuration not stated) | . | 12 | 18* | 7 | -2 | -4 | 12* | 7
CCOC(=O)c1ccc(Nc2nc(C)nc3c2nnn3Cc2ccccc2)cc1 | . | -1 | 20* | 4 | -4 | -9 | 3 | 6
O=C(Nc1nnc(CC(c2ccccc2)c2ccccc2)s1)c1ccco1 | -3 | -8 | 20* | 7 | -2 | -4 | 2 | 2
O=C(O)CN1C(=O)/C(=C\c2cc(Br)ccc2OCc2ccc(Cl)cc2Cl)SC1=S | . | -3 | 11* | 11 | -5 | -1 | 8 | 1
C=CCN1C=C/C(=C\C=C(C#N)C#N)c2ccccc21 | -13 | -6 | -4 | 12 | -3 | -7 | . | .
Clc1ccc(-n2ncc3c(NCc4ccc5c(c4)OCO5)ncnc32)cc1 | 6 | -2 | 10* | 6 | 0 | -1 | 3 | 7
O=S(=O)(c1ccc2c(c1)CCCC2)N1CCNCC1 | . | 6 | -2 | 1 | -2 | -3 | . | .
Cc1ccc(S(=O)(=O)c2cc3ccccc3oc2=O)cc1 | 6 | -4 | 0 | 13 | 2 | 3 | . | .
CCC(=O)Nc1nn(CC(C)C)c2nc3ccc(C)cc3cc12 | . | 2 | 1 | 3 | -1 | 3 | . | .
NC(Cc1ccc(C(F)(F)F)cc1)c1csc(Nc2ncccn2)n1 (configuration not stated) | . | . | 1 | 7 | . | 7 | . | .
O=C(O)c1ccc(-c2nc(-c3ccccc3)cs2)cc1 | -6 | 0 | -1 | 8 | -2 | -7 | . | .
COc1cc(C(=O)OCC(=O)NC(=O)NCc2ccccc2)ccc1OC(F)F | . | -6 | 9.7* | -3 | 3 | 3 | 3 | 8
c1ccc(-c2sc3ccccc3c2-c2ccc(OCCN3CCCCC3)cc2)cc1 | . | -6 | 1 | 7 | -6 | -1 | . | .
COc1ccc(-c2oc3ccccc3c(=O)c2OC(C)=O)cc1 | -12 | 3 | -2 | -4 | -6 | 2 | . | .
CN(C)C(=O)/C(C#N)=C\c1cc(Br)c(Sc2ccc(Cl)cc2)o1 | 2 | -5 | 14* | 5 | . | -4 | 0 | 6
CCc1nc2c(OCc3ccccc3)cccn2c1N(C)C(C)=O | . | . | 2 | -9 | . | -6 | . | .
SMILES | TLR4-MyD88 BLA | TLR9-MyD88 inh | MC4R barr agon | MC4R antag cAMP | beta cell repl | NOD2 RIPK2 PPI | MC4R barr ag | MOR-DOR barr ag
CC1(C)CC(=O)C=C(C#CC2(O)CCCCC2)C1 | . | 3 | 1 | 22 | . | 15 | . | .
O=C(CC1c2ccccc2Oc2ccccc21)Nc1ccccc1C(F)(F)F | -9 | -5 | 17* | 5 | 0 | -5 | 4 | 8
OCCC1CN(Cc2ccc(Oc3ncccn3)cc2)CCN1Cc1ccc(F)c(F)c1 (configuration not stated) | . | 0 | -1 | 5 | -3 | 3 | . | .
COc1cc2c(cc1OC)C(c1ccc(-c3ccc(Cl)cc3Cl)o1)=NCC2 | -4 | -1 | 12* | -10 | -5 | 9 | 7 | 4
O=C(Nc1cccc2cccnc12)c1ccccc1Br | . | 11 | 0 | 4 | 2 | 11 | . | .
COc1ccc(N(C(=O)Cc2cccs2)C(C(=O)NC2CCCC2)c2ccncc2)cc1OC (configuration not stated) | . | 11 | -2 | 0 | -1 | -1 | . | .
O=C(NCc1ccco1)c1cc(-c2ccc3c(c2)OCO3)on1 | -1 | -3 | 12* | 4 | 0 | -2 | 6 | 5
COc1ccc(C(=O)NCC(=O)N/N=C/C=C/c2ccccc2)cc1OC | -8 | 3 | -1 | -7 | 2 | -7 | . | .
Cc1nn(-c2ccccc2)c(Cl)c1/C=N/Nc1nc2ccccc2[nH]1 | -12 | 6 | 12* | -1 | -4 | -6 | 3 | 10
C(=N\NC1=Nc2cccc3cccc1c23)/c1ccccc1 | 0 | 11 | 14* | -8 | 0 | 14 | 1 | 4
C=CCn1c(-c2cccc(OC)c2)n[nH]c1=S | 1 | 6 | -1 | 9 | 1 | -6 | . | .
CCCn1c(SCC(=O)Nc2cccc(S(=O)(=O)N(C)C)c2)nc2ccccc2c1=O | . | -9 | -2 | 21 | -1 | -6 | . | .
COC(=O)c1cc(=O)nc(NN=Cc2ccc(C)cc2)s1 | . | . | . | . | . | -20 | . | .
COc1ccc(NC(=O)c2c(NC(=O)CNCc3ccco3)sc3c2CCC3)c(OC)c1 | -8 | -8 | -1 | 2 | -1 | -9 | . | .
O=C(Cc1coc2ccc3ccccc3c12)Nc1nnc(C2CC2)s1 | -1 | 7 | 27* | -5 | 0 | -4 | 9.5* | 4
CN(Cc1ccccc1)C(=O)c1ccc(Nc2nc(C(N)Cc3ccc(C(F)(F)F)cc3)cs2)nc1 (configuration not stated) | . | . | 40* | 20 | . | 7 | 22* | 33*
COc1ccccc1C(=O)O[C@H]1[C@H](Cc2ccccc2)NS(=O)(=O)[C@H]2C[C@@H]3C=C[C@]12O3 | . | -1 | 2 | 19 | 2 | -9 | . | .

Screening results: PubChem BioAssay, several laboratories
